CXCR6 block: CXCR6 (human) receptor inhibition. O00574. CHO-K1 PathHunter CXCR6 beta-arrestin, luminescence. inhibition, % at 20 µM. 360,000 compounds, 0.36% hits; in the data active = inhibition above about 34%, passing the limit was not always enough;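 also: antagonist mode with CXCL16 agonist at 10 nM final; 0% = 10 nM CXCL16 with DMSO and 100% = unstimulated wells without agonist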
Target sequence (O00574 whole entry, looked up): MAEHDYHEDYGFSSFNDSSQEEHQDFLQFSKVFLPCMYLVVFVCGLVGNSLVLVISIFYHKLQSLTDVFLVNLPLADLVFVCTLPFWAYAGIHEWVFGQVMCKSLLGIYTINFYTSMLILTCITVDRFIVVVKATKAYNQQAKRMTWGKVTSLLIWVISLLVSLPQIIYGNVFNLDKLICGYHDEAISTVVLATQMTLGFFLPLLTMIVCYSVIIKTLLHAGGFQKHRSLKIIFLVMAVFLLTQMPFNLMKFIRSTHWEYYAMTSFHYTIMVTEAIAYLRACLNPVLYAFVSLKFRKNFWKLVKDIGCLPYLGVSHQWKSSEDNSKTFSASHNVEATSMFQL
APJ ag: agonists of human APJ apelin receptor. CHO-K1 APJ PathHunter beta-arrestin, luminescence; 0% DMSO wells, 100% apelin. activation, % at 20 µM. 330,000 compounds, 0.11% hits;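 active = activation more than six SD over the plate average, tested at 20 µM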;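 also: 0% = DMSO alone and 100% = apelin-13 at 10 nM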
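Assay system – PathHunter CHO-K1 APJ (AGTRL-1) beta-arrestin reporter cells · Compound – one dose, 20 µM compound, 1% DMSO · Timing – compound 90 min 25 °C, reagent 1 h · Measured by – luminescence from split beta-galactosidase complementation, Galacton Star/Emerald II substrate · Measure – beta-arrestin recruitment to APJ as agonist activity, luminescent signal · Benchmarks – DMSO vs Apelin-13 10 nM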
EBI2 block: blocks human EBI2 receptor beta-arrestin signaling; EBI2 beta-arrestin recruitment, luminescence, 7a,25-OHC stimulated; inhibition, % at 5 µM; 360,000 compounds, 0.81% hits; AID 651636; in the data active = inhibition above about 38%;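 also: enzyme fragment complementation signal reports receptor beta-arrestin coupling in cells; 0% = agonist plus DMSO wells and 100% = wells without agonist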
APJ antagonist: antagonists of human APJ apelin receptor; CHO-K1 APJ beta-arrestin complementation, luminescence; inhibition, % at 20 µM; 330,000 compounds, 0.32% hits; AID 2521;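 active = inhibition above about 40% at 20 µM, limit read from the data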;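 also: cells challenged with 10 nM apelin-13 agonist together with compound; plate controls were apelin-13 plus DMSO wells for no effect and DMSO wells lacking apelin-13 for full effect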
CCR6 antagonist: CCR6 (human) receptor antagonism; P51684; CHO-K1 CCR6 PathHunter beta-arrestin, luminescence, CCL20-stimulated; inhibition, % at 20 µM; 340,000 compounds, 0.49% hits;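 active = compounds whose inhibition of the agonist-driven luminescence signal at 20 µM reaches about 50%, limit read from the data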;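 also: cells stimulated with CCL20 at 14 nM final; plate controls were DMSO with CCL20 for no effect and DMSO without agonist for full effect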
EBI2 antag conf: confirmation of human EBI2 receptor antagonists | shares compounds with EBI2 block | EBI2 beta-arrestin luminescence, 7a,25-OHC antagonism | inhibition, % at 5 µM | 2,400 compounds, 29% hits | AID 651997;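 active = inhibition of at least 50%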
EBI2 ag: EBI2 agonism counter-screen | shares compounds with EBI2 block | 2,400 tested, under 10 active | EBI2-expressing cells, agonist mode, luminescence, 60 min; 0% vehicle, 100% 7α,25-dihydroxycholesterol control | activation, % at 5 µM;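 active = activation of at least 50%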
bGal cs: beta-galactosidase inhibition counter-screen. inhibition, % at 5 µM. shares compounds with EBI2 block. 2,400 compounds, 1% hits. purified beta-galactosidase, luminescent Galacton Star, 15 min;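 active = replicate-average signal at least 3 plate SD below neutral wells, shown as high inhibition, flagging enzyme-inhibiting false positives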;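 also: 0% = DMSO wells with enzyme and 100% = wells lacking enzyme; higher means stronger loss of beta-gal luminescence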
Active calls of the source: *; / = no result shown. Only some compounds are listed: those with a hit (about 1.5% of all), similar ones and a draw of the others.

SMILES	CXCR6 block	APJ ag	EBI2 block	APJ antagonist	CCR6 antagonist	EBI2 antag conf	EBI2 ag	bGal cs
O=C1C=C(c2cc(Cl)cc(Cl)c2)C[C@@H](c2ccc(F)cc2)C1	0	-3	48*	13	18	22	0	6
COc1ccc(-c2c(C#N)c(N)nc3sc(C(=O)c4ccccc4)c(N)c23)cc1	5	/	49*	/	22	42	-1	-8
Cc1cccc(NC(=O)/C=C/c2ccc([N+](=O)[O-])s2)c1	10	/	26	/	3	/	/	/
Cn1nc([N+](=O)[O-])nc1Sc1nnnn1-c1ccc(C(=O)O)cc1	-10	0	-9	-30	-13	/	/	/
COc1ccc(CNC(=O)C2CCN(S(=O)(=O)c3ccc(Br)s3)CC2)cc1	7	-1	68*	5	21	32	-2	-9
COc1ccc(N2CCN(C(=O)c3cc(=O)c4cc(Cl)ccc4o3)CC2)cc1	-12	-4	96*	6	7	93*	-1	-21
CCCCn1nnnc1C(c1ccc(OC)cc1)N1CCN(C/C=C/c2ccccc2)CC1 (configuration not stated)	19	/	58*	/	/	25	2	12
NC(=O)c1cccc(CS(=O)(=O)c2ccc(Cl)cc2)c1	4	-3	-1	5	9	/	/	/
Cc1ccc(N2CC(C(=O)Nc3ccc(S(=O)(=O)NCC4CCCO4)cc3)CC2=O)cc1 (configuration not stated)	-4	2	51*	7	23	30	0	1
CCOc1ccc(CCN2C(=S)N([C@@H](CC(C)C)CN3CCC[C@@H]3CN3C(=S)NC[C@@H]3CC(C)C)C[C@@H]2Cc2ccc(O)cc2)cc1	10	/	47*	/	/	23	0	4
O=C(Nc1nc(-c2ccc(Oc3ccccc3)cc2)cs1)C1=COCCO1	-10	-1	74*	7	9	32	-1	8
CCC(C(=O)NC1CCCCC1)n1c2ccccc2c2nc(=O)cc(C)n21 (configuration not stated)	2	-5	0	3	18	/	/	/
COc1ccc(NC(=S)Nc2cc(C(F)(F)F)ccc2F)cc1	0	-2	43*	5	17	8	0	-11
COc1ccc(N2CCN(c3nc(-c4cccs4)nc4ccccc34)CC2)cc1	-5	-2	63*	5	12	42	1	9
CCOc1ccc(S(=O)(=O)c2c(C(=O)c3ccccc3)cnc3cc4c(cc23)OCCO4)cc1	1	-1	52*	4	14	25	-1	-11
CCn1c(SCC(=O)NCCc2ccc(Cl)cc2)nnc1-c1cccs1	8	-4	64*	13	-4	34	-1	-15
Cc1cc(NCc2ccccn2)n2c(nc3ccccc32)c1C#N	-15	/	-8	/	-7	/	/	/
Cc1ccc(N2CCN(c3ccc(C)cc3)C2c2cccnc2)cc1	-10	3	68*	-22	19	28	0	-12
O=C(/C=C/c1ccc(OCCCF)cc1)NCc1ccc(Cl)c(Cl)c1	-1	3	44*	-7	10	40	0	5
O=C(NCc1ccco1)c1cc([N+](=O)[O-])ccc1N1CCCCC1	0	-4	53*	6	17	39	1	3
COc1cc(-c2nc(CN3CCCCC3CCNC(C)=O)c(C)o2)ccc1F (configuration not stated)	1	-6	-4	4	6	/	/	/
O=C(NCCN1CCC(n2c(=O)[nH]c3ccccc32)CC1)c1ccc(Cl)cc1Cl	-1	/	-4	/	/	/	/	/
COCCn1c(-c2ccccc2Cl)nc2c(c(=O)c3ccccc3n2C)c1=O	-3	-3	1	12	-5	/	/	/
CCc1ccc(CN(Cc2cccnc2)C(=O)/C=C/c2ccc(OC)cc2)cc1	10	-2	62*	-17	15	27	-1	-3
CC(=O)Nc1sc(N/N=C\c2ccc(O)cc2)nc1-c1cccs1	4	-5	3	-18	23	/	/	/
SMILES	CXCR6 block	APJ ag	EBI2 block	APJ antagonist	CCR6 antagonist	EBI2 antag conf	EBI2 ag	bGal cs
CCN1CCN(C(=O)/C=C/c2ccc(C)o2)CC1	3	-4	-3	11	1	/	/	/
O=C(c1ccccc1)N1CCN(CC(O)COc2ccc(Br)cc2)CC1 (configuration not stated)	-8	1	71*	-16	-1	44	-1	-12
Cc1cc(C(=O)N2CCN(C(c3ccccc3)c3ccccc3)CC2)no1	1	2	8	-2	5	/	/	/
NC(=S)Nc1ncc(C(F)(F)F)cc1Cl	0	-4	3	-14	-2	/	/	/
Cc1cc(C(C)(C)C)oc1C(=O)N1CCN(C(=O)c2oc(C(C)(C)C)cc2C)CC1	14	/	48*	/	13	30	0	6
CCOc1ccc2[nH]c(=O)c(CN(Cc3ccco3)Cc3nnnn3Cc3ccccc3)cc2c1	1	-4	-5	19	20	/	/	/
CCc1cc2c(COC(=O)c3cccc(NS(C)(=O)=O)c3)cc(=O)oc2cc1O	5	3	-1	-4	5	/	/	/
O=C(Nc1cccc(-c2nnc(-c3ccco3)o2)c1)C(c1ccccc1)c1ccccc1	8	-6	77*	2	11	43	2	5
COc1ccc(Cc2nnc(Nc3ccccc3)s2)cc1Br	-12	-1	35*	3	4	19	0	9
Cc1cccc(OCC(=O)N/N=C/c2cn[nH]c2-c2ccc(Cl)c(Cl)c2)c1	-15	9	39*	-10	-6	1	0	-11
O=C1c2c(-c3ccc(Br)cc3)noc2CCN1Cc1cn(-c2ccccc2)nn1	/	/	-1	/	/	/	/	/
COc1ccc(S(=O)(=O)N2CCN(C(=O)CCOc3ccccc3)CC2)cc1OC	-4	-4	5	4	7	/	/	/
O=C(c1ccc(-c2ccccc2)cc1)N1CCN(c2ccc3c(c2)C2CC3CCN2C(=O)OCc2ccccc2)CC1 (configuration not stated)	8	/	54*	/	/	40	1	7
CC1CC1C(=O)OCC(=O)Nc1ccc(Cl)cn1 (configuration not stated)	3	0	-2	9	-9	/	/	/
O=C(COC(=O)c1cnccn1)NCCc1ccc(Cl)cc1	3	-1	0	12	2	/	/	/
CCOc1ccc(C(=O)NC(C(=O)NCCc2ccc(OC(F)F)cc2)C(C)C)cc1 (configuration not stated)	-1	2	-4	-21	5	/	/	/

High-throughput results deposited in PubChem by Sanford-Burnham Center for Chemical Genomics.
